Measurements published in ChEMBL document CHEMBL1125832, “Synthesis and dopaminergic activity of 3-substituted 1-(aminomethyl)-3,4-dihydro-5,6-dihydroxy-1H-2-benzopyrans: characterization of an auxiliary binding region in the D1 receptor” (J Med Chem, 1991).

Key:
[1] = target: T1, D(2) dopamine receptor (Rattus norvegicus, UniProt P61169); experiment: Binding affinity using [3H]-spiperone radioligand competitive binding assay against dopamine receptor D2
How it was run: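 Rat striatal membranes in Tris pH 7.4 buffer with salts and ascorbate. [3H]spiperone at 300 pM final; nonspecific binding with 10 μM YM-09151-2. Incubated 20 min at 37 °C, then filtered. Ki derived from IC50 by Cheng-Prusoff.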

[2] = system: D1 dopamine receptor (Cyprinus carpio); experiment: Intrinsic activity measured relative to dopamine on D1C(R) receptor
[3] = target: T1, D(2) dopamine receptor; experiment: Concentration required to inhibit 50% dopamine receptor D2 in a cell free homogenate of intermediate lobe of pituitary gland; type: functional
[4] = Intrinsic activity relative to dopamine at D-2 receptor.; type: functional
[5] = target: T2, D(1A) dopamine receptor (Rattus norvegicus, UniProt P18901); experiment: Binding affinity using [125 I] SCH 23982 radioligand competitive binding assay on dopamine receptor D1
[6] = target: T2, D(1A) dopamine receptor; experiment: Inhibition of Dopamine receptor D1 activity by functional cyclase assay using cell free homogenate of rat striatum; type: tissue-based
How it was run: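 Adenylate cyclase stimulation in cell-free homogenate of rat striatum. EC50 is the concentration giving half-maximal stimulation of cAMP production.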

[7] = system: Rattus norvegicus; experiment: Rat rotation experiments were conducted to evaluate rational behavior of the rats by administering at a dose of 30 umol/kg subcutaneously; type: functional
How it was run: (§1)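 Rats with unilateral 6-hydroxydopamine lesions of the nigrostriatal bundle. Compound given subcutaneously or orally at the stated dose. Net contralateral rotations counted over 2 h after dosing and reported as mean ± SEM; negative values indicate ipsilateral turning.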

[8] = target: D(1A) dopamine receptor (Rattus norvegicus) (UniProt P18901); experiment: Intrinsic activity was measured in relative to dopamine on D1C(S) receptor
[9] = system: Rattus norvegicus; experiment: Rat rotation experiments were conducted to evaluate rational behavior of the rats by administering at a dose of 15 umol/kg subcutaneously; type: functional; how it was run: as §1
[10] = system: Rattus norvegicus; experiment: Rat rotation experiments were conducted to evaluate rational behavior of the rats by administering at a dose of 260 umol/kg subcutaneously; type: functional; how it was run: as §1
[11] = system: Rattus norvegicus; experiment: Rat rotation experiments were conducted to evaluate rational behavior of the rats by administering at a dose of 65 umol/Kg subcutaneously; type: functional; how it was run: as §1
[12] = system: Rattus norvegicus; experiment: Rat rotation experiments were conducted to evaluate rational behavior of the rats by administering at a dose of 130 umol/kg subcutaneously; type: functional; how it was run: as §1

Sequence of D(1A) dopamine receptor (Rattus norvegicus) (P18901 whole entry, looked up): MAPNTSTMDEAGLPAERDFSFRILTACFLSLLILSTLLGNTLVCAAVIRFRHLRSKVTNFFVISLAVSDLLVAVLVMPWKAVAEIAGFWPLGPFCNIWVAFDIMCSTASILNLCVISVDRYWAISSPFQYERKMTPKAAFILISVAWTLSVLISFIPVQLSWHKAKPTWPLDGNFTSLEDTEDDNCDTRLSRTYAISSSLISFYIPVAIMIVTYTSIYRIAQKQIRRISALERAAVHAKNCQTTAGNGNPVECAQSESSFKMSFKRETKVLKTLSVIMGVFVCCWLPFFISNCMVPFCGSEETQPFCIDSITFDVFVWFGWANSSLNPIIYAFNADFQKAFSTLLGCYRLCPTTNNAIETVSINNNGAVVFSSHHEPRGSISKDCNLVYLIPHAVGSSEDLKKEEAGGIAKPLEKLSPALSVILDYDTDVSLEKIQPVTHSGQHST
T2 sequence (P18901 whole entry): as the sequence (P18901 whole entry, looked up) above
T1 sequence (P61169 whole entry): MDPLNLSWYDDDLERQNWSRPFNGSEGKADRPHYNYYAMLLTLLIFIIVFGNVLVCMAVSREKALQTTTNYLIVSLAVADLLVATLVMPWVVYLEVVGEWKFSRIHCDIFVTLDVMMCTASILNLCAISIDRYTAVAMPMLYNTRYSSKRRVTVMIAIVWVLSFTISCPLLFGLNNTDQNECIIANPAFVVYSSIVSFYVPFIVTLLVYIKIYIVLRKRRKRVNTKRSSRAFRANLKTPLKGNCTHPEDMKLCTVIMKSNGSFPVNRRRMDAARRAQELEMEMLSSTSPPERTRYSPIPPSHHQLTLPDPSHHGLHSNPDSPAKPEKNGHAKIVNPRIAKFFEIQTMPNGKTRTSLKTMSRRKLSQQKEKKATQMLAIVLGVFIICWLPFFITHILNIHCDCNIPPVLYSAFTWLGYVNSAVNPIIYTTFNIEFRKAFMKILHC

| Ki [1] [nM] | Intrinsic activity [2] [%] | EC50 [3] [nM] | Intrinsic activity [4] [%] | Ki [5] [nM] | EC50 [6] [nM] | Intrinsic activity [8] [%] | Compound | Activity [7] | Activity [9] | Activity [10] | Activity [11] | Activity [12] |
| --- | --- | --- | --- | --- | --- | --- | --- | --- | --- | --- | --- | --- |
| 3530 | 89 | 10800 | 81 | 167 | – | – | CC[C@@H]1Cc2c(ccc(O)c2O)[C@H](CN)O1 | – | – | – | – | – |
| 2450 | – | > 10000 | – | > 10000 | – | – | Oc1ccc2c(c1O)CC(C1CCCCC1)O[C@H]2CNCc1ccccc1 (stereo partly drawn) | – | – | – | – | – |
| 764 | 107 | > 10000 | – | 310 | – | – | COc1cccc(C2Cc3c(ccc(O)c3O)[C@H](CN)O2)c1 (stereo partly drawn) | – | – | – | – | – |
| 776 | 124 | 427 | 76 | 30.4 | – | – | NC[C@@H]1OC(CC2CCCC2)Cc2c1ccc(O)c2O (stereo partly drawn) | – | – | – | – | – |
| 2090 | 106 | 358 | 94 | 52 | – | – | NC[C@@H]1OC(c2ccc(Br)cc2)Cc2c1ccc(O)c2O (stereo partly drawn) | – | – | – | – | – |
| 342 | – | 760 | 70 | 88.7 | – | – | NC[C@@H]1OC(C2CCCCCCC2)Cc2c1ccc(O)c2O (stereo partly drawn) | – | – | – | – | – |
| > 10000 | – | > 10000 | – | 2510 | – | – | C#CCN(C)C[C@@H]1OC(C2CCCCC2)Cc2c1ccc(O)c2O (stereo partly drawn) | – | – | – | – | – |
| 11500 | 87 | > 10000 | – | 4730 | – | – | C#CCNC[C@@H]1OC(C2CCCCC2)Cc2c1ccc(O)c2O (stereo partly drawn) | – | – | – | – | – |
| > 10000 | 92 | 5130 | 76 | 1760 | – | – | CC[C@H]1Cc2c(ccc(O)c2O)[C@H](CN)O1 | – | – | – | – | – |
| 1070 | – | 286 | 100 | 407 | – | – | C#CCC1Cc2c(ccc(O)c2O)[C@H](CN)O1 (stereo partly drawn) | – | – | – | – | – |
| 2610 | – | > 10000 | – | 530 | – | – | NC[C@@H]1OC(C(c2ccccc2)c2ccccc2)Cc2c1ccc(O)c2O (stereo partly drawn) | – | – | – | – | – |
| 825 | 151 | 359 | 80 | 870 | – | – | CCCCC1Cc2c(ccc(O)c2O)[C@H](CN)O1 (stereo partly drawn) | – | – | – | – | – |
| 2710 | – | > 10000 | – | 2650 | – | – | COc1ccc(CC2Cc3c(ccc(O)c3O)[C@H](CN)O2)cc1 (stereo partly drawn) | – | – | – | – | – |
| 12300 | 58 | > 10000 | – | 3140 | – | – | OCCCNC[C@@H]1OC(C2CCCCC2)Cc2c1ccc(O)c2O (stereo partly drawn) | – | – | – | – | – |
| 1470 | 93 | > 10000 | – | 443 | – | – | NC[C@@H]1OC(Cc2ccccc2)Cc2c1ccc(O)c2O (stereo partly drawn) | – | – | – | – | – |
| 590 | – | 192 | 111 | 0.49 | – | – | NC[C@@H]1OC(c2cccc(O)c2)Cc2c1ccc(O)c2O (stereo partly drawn) | – | – | – | – | – |
| – | – | > 10000 | – | – | – | – | NC[C@@H]1OC(C23C[C@H]4C[C@@H](C2)C[C@@H](C3)C4)Cc2c1ccc(O)c2O (stereo partly drawn) | – | – | – | – | – |
| 1050 | 161 | > 10000 | – | 13.7 | – | – | NC[C@@H]1OC(c2ccc(I)cc2)Cc2c1ccc(O)c2O (stereo partly drawn) | – | – | – | – | – |
| 1280 | 51 | > 10000 | – | 374 | 39.8 | 64 | NC[C@@H]1OC(COc2ccccc2)Cc2c1ccc(O)c2O (stereo partly drawn) | 514 | 467 | – | – | – |
| 636 | 71 | > 10000 | – | 329 | – | – | Oc1ccc2c(c1O)CC(C1CCCCC1)O[C@H]2CNC1CC1 (stereo partly drawn) | – | – | – | – | – |
| 670 | 76 | > 10000 | – | 248 | 18.9 | 78 | NC[C@@H]1OC(CCc2ccccc2)Cc2c1ccc(O)c2O (stereo partly drawn) | – | – | – | – | – |
| 4610 | – | 2850 | 96 | 1030 | – | – | NC[C@@H]1OCCc2c1ccc(O)c2O | – | – | 584 | 93 | 286 |
| 2600 | – | > 10000 | – | 3190 | – | – | C=CCN(C)C[C@@H]1OC(C2CCCCC2)Cc2c1ccc(O)c2O (stereo partly drawn) | – | – | – | – | – |
| 5540 | 90 | 782 | 80 | 704 | 23.4 | 84 | CCCCCCC1Cc2c(ccc(O)c2O)[C@H](CN)O1 (stereo partly drawn) | – | – | – | – | – |
| 4680 | 65 | 6680 | 56 | 479 | – | – | NC[C@@H]1OC2(CCCCC2)Cc2c1ccc(O)c2O | – | – | – | – | – |
| 724 | – | > 10000 | – | 14.1 | – | – | CNC[C@@H]1OC(C2CCCCC2)Cc2c1ccc(O)c2O (stereo partly drawn) | – | – | – | – | – |
| 386 | 107 | 204 | 78 | 2290 | – | – | NC[C@@H]1OC(COCc2ccccc2)Cc2c1ccc(O)c2O (stereo partly drawn) | – | – | – | – | – |
